# Measurements from ChEMBL document CHEMBL3272322, “8-chloro-(S)- and -(R)-10-((S)-and -(R)-3'-methylethylaminopyrrolidino)- 10,11-dihydrodibenzo(b,f)thiepins. Synthesis and pharmacological studies” (J Med Chem, 1976).
# Calls of active or inactive are those of the source.
# Key:
# Mus musculus [1] = test: Antiparkinson activity in albino CD-1 mouse assessed as inhibition of oxotremorine-induced salivation at 100 mg/kg, ip; type: functional
# In short: (§1)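 Five male CD-1 mice per group were pretreated ip with saline or compound 60-90 min before oxotremorine 1.0 mg/kg ip. Oxotremorine-induced hypothermia or salivation was then assessed.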
# Mus musculus [2] = test: Antiparkinson activity in albino CD-1 mouse assessed as inhibition of oxotremorine-induced hypothermia at 40 mg/kg, ip; type: functional, organism-based; design: dose 40 mg/kg; in short: as §1
# Mus musculus [3] = test: Analgetic activity in albino CD-1 mouse assessed as inhibition of thermally-induced pain at 10 to 20 mg/kg, ip; type: functional, organism-based
# In short: (§2)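 Male albino CD-1 mice (18-25 g) were given compound ip in distilled water and tested 60-90 min later on a hot wire analgetic apparatus at 50°. Reaction times were compared with saline-pretreated controls. Each point used 5 treated and 20 control mice and is reported as mean ± SEM in seconds. Statistics were analysis of variance followed by t test or Mann-Whitney U.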
# Mus musculus [4] = test: Analgetic activity in albino CD-1 mouse assessed as inhibition of thermally-induced pain at 10 to 15 mg/kg, ip relative to control; type: functional; details: dose mg/kg 10-15; route intraperitoneal; in short: as §2
# Mus musculus [5] = test: Analgetic activity in albino CD-1 mouse assessed as inhibition of thermally-induced pain at 20 to 40 mg/kg, ip relative to control; type: functional; design: scale not given: the % may be the effect or the level left; details: dose mg/kg 20-40; route intraperitoneal; in short: as §2
# Mus musculus [6] = test: Anticonvulsant activity in albino CD-1 mouse assessed as protection against pentylenetetrazol-induced clonic seizure ratio at 40 mg/kg, ip administered 60 to 90 mins before pentylenetetrazol challenge relative to control; type: functional; details: route intraperitoneal
# In short: (§3)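 Male CD-1 mice (18-25 g), 8-10 per group, received saline (1 ml/100 g) or compound (40 mg/kg) ip 60-90 min before seizure induction. Seizures were induced by iv infusion of 0.5% pentylenetetrazole solution. The minimal (clonic) and maximal (tonic) seizure thresholds were determined.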
# Mus musculus [7] = test: Anticonvulsant activity in albino CD-1 mouse assessed as protection against pentylenetetrazol-induced tonic seizure ratio at 40 mg/kg, ip administered 60 to 90 mins before pentylenetetrazol challenge relative to control; type: functional; details: route intraperitoneal; in short: as §3
# Mus musculus [8] = test: Toxicity in ip dosed albino CD-1 mouse assessed as muscle weakness and flaccidity; type: organism-based, Muscle tissue; details: in vivo
# Mus musculus [9] = test: Neuromuscular blocking activity in albino CD-1 mouse up to 20 mg/kg, ip; type: organism-based; design: dose 20 mg/kg, route intraperitoneal; details: in vivo
# In short: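 Male CD-1 mice were dosed ip in distilled water and tested 60-90 min later. Neuromuscular blockade was judged by ability to remain on a wire mesh screen inclined at 60°.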
# Ileum [10] = test: Antispasmodic activity in guinea pig ileum assessed as inhibition of histamine-induced contraction at 10^-8 to 10^-6 M; type: functional, tissue-based; details: Cavia porcellus
# In short: (§4)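 Isolated guinea pig ileum (both sexes) was suspended in Krebs' solution at 37 ± 0.5°, gassed with 95% O2-5% CO2. Antihistaminic, anticholinergic and nonselective antispasmodic activity were measured.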
# Ileum [11] = test: Antispasmodic activity in guinea pig ileum assessed as inhibition of acetylcholine-induced contraction at 10^-8 to 10^-6 M; type: functional, tissue-based; details: Cavia porcellus; in short: as §4
# Ileum [12] = test: Antispasmodic activity in guinea pig ileum assessed as inhibition of barium chloride-induced spasm at 5 x 10^-7 M; type: functional; details: Cavia porcellus; in short: as §4
# [13] = Acute toxicity in ip dosed albino CD-1 mouse after 24 hrs; type: organism-based; details: in vivo
# In short: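 Male albino CD-1 mice (18-25 g), groups of eight. Each mouse got a single ip injection of compound dissolved in distilled water. Lethality was scored 24 hr after dosing. LD50 was calculated with 95% confidence limits by the Litchfield and Wilcoxon method.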
# Mus musculus [14] = test: Acute toxicity in ip dosed albino CD-1 mouse assessed as mortality after 2 to 3 hrs; type: organism-based; details: in vivo
# [15] = Neurotoxicity against ip dosed albino CD-1 mouse by rotarod test; type: toxicity, organism-based; details: in vivo
# In short: (§5)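 Male CD-1 mice (18-25 g), five per group, were dosed ip in distilled water. The endpoint was failure to stay for 1 min on a horizontal rod rotating at 6 rpm. Time of peak effect was determined on the rod, and TD50 was measured at that time. TD50 is given with 95% confidence limits by Litchfield-Wilcoxon.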
# Mus musculus [16] = test: Neurotoxicity against ip dosed albino CD-1 mouse assessed as time of peak effect by rotarod test; type: toxicity, organism-based; details: in vivo; in short: as §5
# Mus musculus [17] = test: Antipsychotic activity in ip dosed albino CD-1 mouse assessed as spontaneous motor activity for 15 mins intervals for 2 hrs by conditioned avoidance test; type: functional; details: for ED50: CD-1, ip
# Mus musculus [18] = test: Toxicity in albino CD-1 mouse assessed as reduction of rectal temperature at 40 mg/kg, ip; type: organism-based; design: dose 40 mg/kg, route intraperitoneal; details: in vivo
# In short: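 Rectal temperature of male CD-1 mice was recorded by tele-thermometer with a small-animal probe at time of peak activity (60-90 min) after 40 mg/kg ip in distilled water.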
# Mus musculus [19] = test: Antidepressant activity in albino CD-1 mouse assessed as inhibition of reserpine-induced hypothermia up to 40 mg/kg, ip; type: functional, organism-based; design: dose 40 mg/kg
# In short: (§6)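 CD-1 male mice were dosed ip in distilled water 60-90 min before challenge with reserpine (4 mg/kg ip). Hypothermia, sedation and ptosis were assessed. Rectal temperature was taken with a tele-thermometer fitted with a small-animal probe.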
# Mus musculus [20] = test: Antidepressant activity in albino CD-1 mouse assessed as inhibition of reserpine-induced sedation up to 40 mg/kg, ip; type: functional, organism-based; design: dose 40 mg/kg; in short: as §6
# Mus musculus [21] = test: Antidepressant activity in albino CD-1 mouse assessed as inhibition of reserpine-induced ptosis up to 40 mg/kg, ip; type: functional, organism-based; design: dose 40 mg/kg; in short: as §6
# Mus musculus [22] = test: Antidepressant activity in albino CD-1 mouse assessed as potentiation of L-dopa-induced effect up to 40 mg/kg, ip; type: functional, organism-based; design: dose 40 mg/kg
# In short: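 Compound was given ip in distilled water to male CD-1 mice. Potentiation of stimulation induced by L-Dopa (100 mg/kg ip) was assessed.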
# Mus musculus [23] = test: Antiparkinson activity in albino CD-1 mouse assessed as inhibition of oxotremorine-induced diarrhea, and tremors at 5 to 40 mg/kg, ip; type: functional, organism-based
# Mus musculus [24] = test: Antiparkinson activity in ip dosed albino CD-1 mouse assessed as inhibition of oxotremorine-induced diarrhea, and tremors; type: functional, organism-based
# Mus musculus [25] = test: Antiparkinson activity in albino CD-1 mouse assessed as inhibition of oxotremorine-induced diarrhea, and tremors at 20 to 40 mg/kg, ip; type: functional; design: scale not given: the % may be the effect or the level left; details: dose mg/kg 20-40; route intraperitoneal
# Mus musculus [26] = test: Analgetic activity in albino CD-1 mouse assessed as inhibition of thermally-induced pain at 5 mg/kg, ip; type: functional, organism-based; design: dose 5 mg/kg; in short: as §2
# Mus musculus [27] = test: Antiparkinson activity in albino CD-1 mouse assessed as inhibition of oxotremorine-induced diarrhea, and tremors at 5 mg/kg, ip; type: functional; design: scale not given: the % may be the effect or the level left; details: route intraperitoneal
Compound,Activity (Mus musculus [2]),Activity (Mus musculus [3]),fold change (FC) (Mus musculus [4]),Activity (Mus musculus [5]),Ratio (Mus musculus [6]),Ratio (Mus musculus [7]),Activity (Mus musculus [8]),Activity (Mus musculus [9]),inhibition (Ileum [10]),inhibition (Ileum [11]),inhibition at 0.5 µM (Ileum [12]),LD50 at 24 h [13],Activity (Mus musculus [14]),TD50 [15],Time (Mus musculus [16]),Activity (Mus musculus [17]),ED50 (Mus musculus [17]),T (Mus musculus [18]),Activity (Mus musculus [19]),Activity (Mus musculus [20]),further results
CCN(C)[C@@H]1CCN([C@H]2Cc3ccccc3Sc3ccc(Cl)cc32)C1,inactive,Active,1.5,23%,1.24,0.73,Toxic,Non-toxic,Active,Active,40%,186 mg/kg,Toxic,13.6 mg/kg,60 min,Dose-dependent effect,12 mg/kg,5.1 °C,inactive,inactive,Activity (Mus musculus [1]): inactive; Activity (Mus musculus [21]): inactive; Activity (Mus musculus [22]): inactive; Activity (Mus musculus [23]): Active; Activity (Mus musculus [24]): Dose-dependent effect
CCN(C)[C@H]1CCN([C@H]2Cc3ccccc3Sc3ccc(Cl)cc32)C1,inactive,Active,1.5,23%,1.16,0.93,Toxic,Non-toxic,Active,Active,40%,175 mg/kg,Toxic,6.2 mg/kg,60 min,Dose-dependent effect,6.8 mg/kg,5.1 °C,inactive,inactive,Activity (Mus musculus [25]): 93%; Activity (Mus musculus [1]): inactive; Activity (Mus musculus [26]): Active; Activity (Mus musculus [21]): inactive; Activity (Mus musculus [22]): inactive; Activity (Mus musculus [23]): Active; Activity (Mus musculus [24]): Dose-dependent effect; Activity (Mus musculus [27]): 60%
CCN(C)[C@@H]1CCN([C@@H]2Cc3ccccc3Sc3ccc(Cl)cc32)C1,inactive,Active,1.5,23%,1.08,0.75,Toxic,Non-toxic,Active,Active,40%,217 mg/kg,Toxic,6.4 mg/kg,60 min,Dose-dependent effect,6.4 mg/kg,5.1 °C,inactive,inactive,Activity (Mus musculus [25]): 93%; Activity (Mus musculus [1]; route intraperitoneal): 60%; Activity (Mus musculus [26]): Active; Activity (Mus musculus [21]): inactive; Activity (Mus musculus [22]): inactive; Activity (Mus musculus [23]): Active; Activity (Mus musculus [24]): Dose-dependent effect; Activity (Mus musculus [27]): 60%
CCN(C)[C@H]1CCN([C@@H]2Cc3ccccc3Sc3ccc(Cl)cc32)C1,inactive,Active,1.5,23%,1.27,1,Toxic,Non-toxic,Active,Active,40%,177 mg/kg,Toxic,12.5 mg/kg,60 min,Dose-dependent effect,12 mg/kg,5.1 °C,inactive,inactive,Activity (Mus musculus [1]; route intraperitoneal): 27%; Activity (Mus musculus [21]): inactive; Activity (Mus musculus [22]): inactive; Activity (Mus musculus [23]): Active; Activity (Mus musculus [24]): Dose-dependent effect
